{
  "source": "ChEMBL document CHEMBL4513216",
  "about": "“Probing the Open Global Health Chemical Diversity Library for Multistage-Active Starting Points for Next-Generation Antimalarials” (ACS Infect Dis, 2020)",
  "data": [
    {"assay": "Toxicity liver stage against HepG2, at 10uM", "assay_type": "cell-based", "parameters": "test concentration 10 uM, cell line HepG2-A16-CD81EGFP", "conditions": "human, HepG2-A16-CD81EGFP cells; read-out: INHIBITION", "how_it_was_run": "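Uninfected HepG2-A16-CD81EGFP cells, 3 × 10^3 per well, 1536-well, plated on prespotted compound at 10 μM final, parasite-free screening media added to match infected plates; puromycin 10 μM positive, DMSO 0.5% negative; run in parallel with 48 h PbLuc assay at 37 °C, 5% CO2; viability by CellTiter-Glo luminescence, normalized to controls.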", "units": {"cytotoxicity at 10 µM": "%"}, "values": [
      {"smiles": "CC(=O)N1CCC(CN2CCN(Cc3nccn3C)C(C)C2)CC1", "note": "(stereo not given)", "cytotoxicity at 10 µM": -15.4},
      {"smiles": "CC(=O)N1CCN(c2ncnc3cc4c(cc23)OCCO4)CC1", "cytotoxicity at 10 µM": 13.4},
      {"smiles": "CC(=O)N1[C@H](Cn2cncn2)C[C@@H]2CN(Cc3nccs3)CC[C@@H]21", "cytotoxicity at 10 µM": 10},
      {"smiles": "CCS(=O)(=O)N1CC[C@H]2O[C@@H](c3nnc(C)o3)CC[C@H]21", "cytotoxicity at 10 µM": -63.7},
      {"smiles": "CN(CC(N)=O)C(=O)c1cc(Cl)c(Cl)n1C", "cytotoxicity at 10 µM": 8.56},
      {"smiles": "CNC1CCN(C2CCN(c3ccc(-c4ccco4)cc3)CC2)CC1", "cytotoxicity at 10 µM": -22.4},
      {"smiles": "O=C(O)c1cccnc1CN1CCCCC1CCc1ccccn1", "note": "(stereo not given)", "cytotoxicity at 10 µM": 7.4},
      {"smiles": "CC1CCN(CCNC(=O)c2cncnc2C(C)C)CC1", "cytotoxicity at 10 µM": -12},
      {"smiles": "Cc1cccc(C(C(=O)N2CCN(C(=O)c3ccc[nH]3)CC2)N(C)C)c1", "note": "(stereo not given)", "cytotoxicity at 10 µM": -7.55},
      {"smiles": "CN(Cc1ccc(F)cc1F)Cc1cc2c(cc1Br)OCCO2", "cytotoxicity at 10 µM": -111},
      {"smiles": "Cc1nc(-c2ccccc2C)n(CC(=O)NC2CCCC2)n1", "cytotoxicity at 10 µM": 5.48},
      {"smiles": "CCC(CO)N(Cc1cccc(O)c1)Cc1ccccc1C", "note": "(stereo not given)", "cytotoxicity at 10 µM": -8.22},
      {"smiles": "CC(C)N1CC2(CCC1=O)CCN(C(=O)c1cc(F)ccc1Cl)CC2", "cytotoxicity at 10 µM": 0.247},
      {"smiles": "Cc1ccnc(C(Nc2nccc(-c3ccc(C)nc3C)n2)C2CC2)c1", "note": "(stereo not given)", "cytotoxicity at 10 µM": -1.89},
      {"smiles": "NCc1cccc(-c2cccnc2C(=O)NCCCN2CCOCC2)c1", "cytotoxicity at 10 µM": -8.77},
      {"smiles": "CCn1cc(CNc2ccc(Br)c(OC)c2)cn1", "cytotoxicity at 10 µM": 5.42},
      {"smiles": "CCn1cnc(NC(=O)N2CCC(c3ccc(F)cc3)C2)n1", "note": "(stereo not given)", "cytotoxicity at 10 µM": 4.17},
      {"smiles": "COc1cccc(OCC(=O)NS(=O)(=O)c2ccc(Br)s2)c1", "cytotoxicity at 10 µM": -16.1},
      {"smiles": "CC(C)(C)c1ncc2c(n1)CN(C(=O)C(C)(C)n1cccc1)C2", "cytotoxicity at 10 µM": -120},
      {"smiles": "O=C(O)Cn1nc(C2CC2)c2c(-c3cccs3)ccnc21", "cytotoxicity at 10 µM": -11.6},
      {"smiles": "CN(Cc1ccccc1)S(=O)(=O)N1C[C@H](C2CC2)[C@@H](N)C1", "cytotoxicity at 10 µM": -159},
      {"smiles": "CCCN(CC(F)(F)F)S(=O)(=O)c1cc(C(N)=O)n(C)c1", "cytotoxicity at 10 µM": -4.15},
      {"smiles": "Cc1ccc(C(=O)NC2CCN(Cc3noc(CC(C)C)n3)CC2)s1", "cytotoxicity at 10 µM": -15.2},
      {"smiles": "CC(=O)NCC(=O)N1Cc2c(-c3cccc(C)c3)nc(N)nc2C1C", "note": "(stereo not given)", "cytotoxicity at 10 µM": 7.66},
      {"smiles": "Cc1ccc(-c2noc(CN3CCn4c(nnc4C4CC4)C3)n2)cc1", "cytotoxicity at 10 µM": -9.04},
      {"smiles": "O=C(CCN1CCCC(CO)(CC2CC2)C1)NC1CCCCC1", "note": "(stereo not given)", "cytotoxicity at 10 µM": 1.91},
      {"smiles": "CC(C)n1ccnc1CN1CCOC(CC2CCCCC2)C1", "note": "(stereo not given)", "cytotoxicity at 10 µM": -138},
      {"smiles": "Cc1cnn(CCC(=O)Nc2ccc(F)cc2OCC2CC2)c1", "cytotoxicity at 10 µM": -4.11},
      {"smiles": "CN(C(=O)c1cccc2[nH]ncc12)C1CCN(c2ccccn2)CC1", "cytotoxicity at 10 µM": 7.31},
      {"smiles": "Cc1csc([C@@H]2C[C@@H]3CCN(C(=O)c4cc(C)on4)C[C@H]3O2)n1", "cytotoxicity at 10 µM": 4.88},
      {"smiles": "Cc1ncc2c(n1)CCN(Cc1ncc(C(C)(C)C)o1)C2", "cytotoxicity at 10 µM": 14},
      {"smiles": "CC(=O)N1CCC(Oc2cccc(C#N)c2)CC1", "cytotoxicity at 10 µM": 6.35},
      {"smiles": "Cc1cnn(C2CCCN(C(=O)c3cn4ccccc4n3)C2)c1", "note": "(stereo not given)", "cytotoxicity at 10 µM": -6.35},
      {"smiles": "Cc1nccc([C@@H]2C[C@H]3CN(S(=O)(=O)c4ccccc4)C[C@H]3O2)n1", "cytotoxicity at 10 µM": 1.32},
      {"smiles": "CC(=O)NCCCSC1CCN(c2ccccc2Cl)C1=O", "note": "(stereo not given)", "cytotoxicity at 10 µM": -9.04},
      {"smiles": "CCCc1noc(CCC(=O)N2CCCC2c2cccc(OC)c2)n1", "note": "(stereo not given)", "cytotoxicity at 10 µM": -9.71},
      {"smiles": "Cc1cccnc1CN(C)CC1(O)CCCN(CC2CCCCC2)C1=O", "note": "(stereo not given)", "cytotoxicity at 10 µM": -4.09},
      {"smiles": "CC(C)NC(=O)N1CCCCC1c1nnc2n1CCNC2", "note": "(stereo not given)", "cytotoxicity at 10 µM": 14.3},
      {"smiles": "Cn1cc(N2CCC(NC(=O)c3ccccc3Cl)C2=O)cn1", "note": "(stereo not given)", "cytotoxicity at 10 µM": 4.35},
      {"smiles": "Cc1nc2c(c(NCCc3nccs3)n1)CCN(CC1CC1)CC2", "cytotoxicity at 10 µM": -1.38},
      {"smiles": "Cn1cnc2c1C(COCc1ccccc1)N(Cc1cccnc1)CC2", "note": "(stereo not given)", "cytotoxicity at 10 µM": 9.61},
      {"smiles": "CN(Cc1ncnn1C)c1ccnc(Cc2ccccc2)n1", "cytotoxicity at 10 µM": -1.92},
      {"smiles": "CC(=O)N1C[C@H]2CNC[C@@]2(C(=O)NCCNc2ccncc2C)C1", "cytotoxicity at 10 µM": -6.4},
      {"smiles": "CN(C)CCOCC1CN(C(=O)c2ccccn2)Cc2ccnn2C1", "note": "(stereo not given)", "cytotoxicity at 10 µM": -3.55},
      {"smiles": "c1ccc(CN2CCC3(CC2)CCN(Cc2cccnc2)C3)nc1", "cytotoxicity at 10 µM": -78.6},
      {"smiles": "Cn1nccc1-c1ccc2nc(C3CCNCC3)nn2c1", "cytotoxicity at 10 µM": 10.3},
      {"smiles": "Cn1c(=O)n(C)c2cc(NS(=O)(=O)Cc3ccccc3)ccc21", "cytotoxicity at 10 µM": -4.62},
      {"smiles": "CC(C(=O)NN1CCOCC1)n1nc(C(F)(F)F)c(Cl)c1C1CC1", "note": "(stereo not given)", "cytotoxicity at 10 µM": -0.37},
      {"smiles": "Cc1oc(-c2ccccc2)nc1CC(=O)NC1=NCCS1", "cytotoxicity at 10 µM": 0.898},
      {"smiles": "CO[C@@H]1CC[C@@H](NC(=O)CCc2ccc(Cl)cc2)[C@H]1O", "cytotoxicity at 10 µM": 3.84},
      {"smiles": "Cc1nc(C)n(CC2CN(Cc3cccc(C#N)c3)CCO2)n1", "note": "(stereo not given)", "cytotoxicity at 10 µM": -10.3},
      {"smiles": "c1ncn(CC2CCCN(Cc3csc(-c4ccsc4)n3)C2)n1", "note": "(stereo not given)", "cytotoxicity at 10 µM": -9.86},
      {"smiles": "CC(C(=O)Nc1ccc(N2CCCC2)nc1)n1cccn1", "note": "(stereo not given)", "cytotoxicity at 10 µM": -17.1},
      {"smiles": "Cc1cc(C(=O)N2C[C@@H]3C(CN(C)CCc4ccccn4)[C@@H]3C2)c(C)o1", "note": "(stereo not given in full)", "cytotoxicity at 10 µM": -50.1},
      {"smiles": "N#Cc1ccc(N2CCC3(CCC(=O)N3Cc3cccnc3)CC2)nc1", "cytotoxicity at 10 µM": -112},
      {"smiles": "CS(=O)(=O)N1CCCC12CCCN(C(=O)c1ccc[nH]1)C2", "note": "(stereo not given)", "cytotoxicity at 10 µM": -145},
      {"smiles": "CN(CCCc1cnn(C)c1)C(=O)Nc1cccc(C#N)c1", "cytotoxicity at 10 µM": -0.828},
      {"smiles": "COCCNC(=O)c1cc(-c2ccc3c(c2)CCO3)n[nH]1", "cytotoxicity at 10 µM": 0.843},
      {"smiles": "c1ccc(COC[C@@H]2CC[C@H]3[C@H](CCN3c3ncccn3)O2)nc1", "cytotoxicity at 10 µM": -74.6},
      {"smiles": "COCCNC(=O)[C@H]1C[C@@H]2CCN(CCc3ccccc3)C[C@H]2O1", "cytotoxicity at 10 µM": -70.3},
      {"smiles": "C[C@H]1CN2C[C@H](O)CC2CN1Cc1ccncc1", "note": "(stereo not given in full)", "cytotoxicity at 10 µM": -3.02},
      {"smiles": "CN1CCCC[C@@H]2[C@H]1[C@@H](c1ccccc1)CCN2C(=O)c1cnccn1", "cytotoxicity at 10 µM": -3.81},
      {"smiles": "CN(C)C[C@H]1CC[C@@H](Cc2ccc3c(cnn3C)c2)O1", "cytotoxicity at 10 µM": -1.07},
      {"smiles": "CN(CCCNC(=O)N1CCCC1c1ccsc1)c1ccccn1", "note": "(stereo not given)", "cytotoxicity at 10 µM": -4.53},
      {"smiles": "CCC(Nc1ccc(Oc2cccc(C#N)c2)cc1)C(N)=O", "note": "(stereo not given)", "cytotoxicity at 10 µM": 35.2},
      {"smiles": "Cc1ccc(S(N)(=O)=O)cc1C(=O)NC1CCN(C2CC2)CC1", "cytotoxicity at 10 µM": 13.3},
      {"smiles": "NC(=O)NC(=O)CNC1(c2ccc(Cl)cc2)CCCC1", "cytotoxicity at 10 µM": 15.7},
      {"smiles": "CCn1ccnc1CN1CCN(CCOc2ccccc2C#N)CC1", "cytotoxicity at 10 µM": -8.21},
      {"smiles": "COc1ncc(NS(=O)(=O)c2ccc(F)c(F)c2)c(OC)n1", "cytotoxicity at 10 µM": -7.76},
      {"smiles": "c1nc(N2CCOCC2)sc1-c1cncn1CCCN1CCCCC1", "cytotoxicity at 10 µM": 0.682},
      {"smiles": "CC(C)Oc1ncc(C(=O)N2CCC(N(C)C)CC2)cc1Cl", "cytotoxicity at 10 µM": -4.09},
      {"smiles": "COc1cc(F)cc(CNC(=O)Nc2ccn(CC(F)F)n2)c1", "cytotoxicity at 10 µM": -2.21},
      {"smiles": "N#Cc1cccc(Oc2ccc(CN3CCCC3)cc2Cl)n1", "cytotoxicity at 10 µM": -16},
      {"smiles": "CC(C)COCC1CN(Cc2ccoc2)Cc2ncn(C)c21", "note": "(stereo not given)", "cytotoxicity at 10 µM": 4.53},
      {"smiles": "CC(NC(=O)N(C)Cc1ccsc1)c1ccc2c(c1)OCO2", "note": "(stereo not given)", "cytotoxicity at 10 µM": -10.6},
      {"smiles": "CN(C)c1ncccc1CNC(=O)CCNc1ncccn1", "cytotoxicity at 10 µM": -2.22},
      {"smiles": "CC(C)CCC(=O)NC(C)c1nnc2n1CCCCC2", "note": "(stereo not given)", "cytotoxicity at 10 µM": -7.76},
      {"smiles": "COC(=O)c1cccc(C(=O)N2CCN(c3cccc(C)c3C)CC2)n1", "cytotoxicity at 10 µM": 79.9},
      {"smiles": "CCCn1nccc1C(=O)N1CCCN(CCCc2ccccc2)CC1", "cytotoxicity at 10 µM": -2.06},
      {"smiles": "COc1cccc(-c2cc(NCc3nc(C)cs3)n(C)n2)c1", "cytotoxicity at 10 µM": -0.717}
    ]}
  ]
}
